{"source": "ChEMBL document CHEMBL1127574", "about": "“Design and synthesis of ellipticinium salts and 1,2-dihydroellipticines with high selectivities against human CNS cancers in vitro” (1994)", "assay_type_in_all_cases": "functional", "conditions_in_all_cases": "Homo sapiens", "key": {"IGROV-1": {"tested_on": "IGROV-1", "experiment": "Tested in vitro for cytotoxicity in IGROV1 cell lines", "procedure,_shortened": "(§1)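 Compounds dissolved in DMSO, then diluted 500-fold into aqueous medium. The resulting aqueous solutions or suspensions were added to the cultured human tumour cell lines, and the cells were exposed for 48 h. Growth was read colorimetrically in one of two ways: a metabolic assay in which viable cells reduce a tetrazolium salt to a formazan dye, or a protein stain for total cellular protein.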"}, "CAKI-1": {"tested_on": "CAKI-1", "experiment": "Tested in vitro for cytotoxicity in CAKI-1 cell lines", "procedure,_shortened": "as §1"}, "DMS-114": {"tested_on": "DMS-114", "experiment": "Tested in vitro for cytotoxicity in DMS114 cell lines", "procedure,_shortened": "as §1"}, "A549": {"tested_on": "A549", "experiment": "Tested in vitro for cytotoxicity in A549/ATCC cell lines", "procedure,_shortened": "as §1"}, "SF-268": {"tested_on": "SF-268", "experiment": "Tested in vitro for cytotoxicity in SF-268 cell lines", "procedure,_shortened": "as §1"}, "CCRF-CEM": {"tested_on": "CCRF-CEM", "experiment": "Tested in vitro for cytotoxicity in CCRF-CEM cell lines", "procedure,_shortened": "as §1"}, "COLO 205": {"tested_on": "COLO 205", "experiment": "Tested in vitro for cytotoxicity in COLO 205 cell lines", "procedure,_shortened": "as §1"}, "Malme-3M": {"tested_on": "Malme-3M", "experiment": "Tested in vitro for cytotoxicity in MALME-3M", "procedure,_shortened": "as §1"}}, "data": [{"smiles": "Cc1c2cc[n+](C[S+](C)[O-])cc2c(C)c2c1[nH]c1ccccc12", "note": "(configuration not stated)", "values": [{"measurement": "GI50", "setting": "IGROV-1", "result": 29.5, "unit": "µM"}, {"measurement": "GI50", "setting": "CAKI-1", "result": 35.8, "unit": "µM"}, {"measurement": "GI50", "setting": "DMS-114", "result": 6.6, "unit": "µM"}, {"measurement": "GI50", "setting": "A549", "result": 71, "unit": "µM"}, {"measurement": "GI50", "setting": "SF-268", "result": 2.46, "unit": "µM"}, {"measurement": "GI50", "setting": "CCRF-CEM", "result": 40.6, "unit": "µM"}, {"measurement": "GI50", "setting": "COLO 205", "result": 31, "unit": "µM"}]}, {"smiles": "COC(=O)C[n+]1ccc2c(C)c3[nH]c4ccccc4c3c(C)c2c1", "values": [{"measurement": "GI50", "setting": "IGROV-1", "result": "> 100", "unit": "µM"}, {"measurement": "GI50", "setting": "Malme-3M", "result": "> 100", "unit": "µM"}, {"measurement": "GI50", "setting": "DMS-114", "result": "> 100", "unit": "µM"}, {"measurement": "GI50", "setting": "A549", "result": "> 100", "unit": "µM"}, {"measurement": "GI50", "setting": "SF-268", "result": 12.8, "unit": "µM"}, {"measurement": "GI50", "setting": "CCRF-CEM", "result": "> 100", "unit": "µM"}, {"measurement": "GI50", "setting": "COLO 205", "result": "> 100", "unit": "µM"}]}, {"smiles": "COCN1C=Cc2c(c(C)c3c([nH]c4ccccc43)c2C)C1", "values": [{"measurement": "GI50", "setting": "IGROV-1", "result": 5.88, "unit": "µM"}, {"measurement": "GI50", "setting": "CAKI-1", "result": 11.1, "unit": "µM"}, {"measurement": "GI50", "setting": "Malme-3M", "result": 8.87, "unit": "µM"}, {"measurement": "GI50", "setting": "DMS-114", "result": 10.4, "unit": "µM"}, {"measurement": "GI50", "setting": "A549", "result": 5.06, "unit": "µM"}, {"measurement": "GI50", "setting": "SF-268", "result": 8.02, "unit": "µM"}, {"measurement": "GI50", "setting": "CCRF-CEM", "result": 4.98, "unit": "µM"}, {"measurement": "GI50", "setting": "COLO 205", "result": 8.68, "unit": "µM"}]}]}
